In test [1] the target is T1, Adenosine receptor A2b (Homo sapiens, UniProt P29275).
T1 sequence (P29275 whole entry): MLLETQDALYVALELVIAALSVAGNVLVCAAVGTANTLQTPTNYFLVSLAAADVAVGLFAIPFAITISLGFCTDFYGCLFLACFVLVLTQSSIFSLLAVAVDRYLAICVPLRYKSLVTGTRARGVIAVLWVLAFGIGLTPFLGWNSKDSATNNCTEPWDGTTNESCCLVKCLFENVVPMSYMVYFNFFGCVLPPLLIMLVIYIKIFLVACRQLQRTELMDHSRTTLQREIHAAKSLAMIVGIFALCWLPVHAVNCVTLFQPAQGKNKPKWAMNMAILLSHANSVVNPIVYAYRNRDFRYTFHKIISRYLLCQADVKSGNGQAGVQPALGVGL
Put plainly: Displacement of [3H]DPCPX from human Adenosine A2B receptor expressed in HEK293 cells; range 67-115. The format is cell-based. An outline of the steps: (§1)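 HEK-293 membranes expressing the human receptor were incubated 60 min at 25 °C. Six to eight test concentrations were used. Nonspecific binding was set with NECA. n = 3-6.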
In general terms: Displacement assays read how much labelled ligand stays bound in the presence of the test substance.

For test [2], the target named is T2, Adenosine receptor A1 (Homo sapiens, UniProt P30542).
T2 sequence (P30542 whole entry): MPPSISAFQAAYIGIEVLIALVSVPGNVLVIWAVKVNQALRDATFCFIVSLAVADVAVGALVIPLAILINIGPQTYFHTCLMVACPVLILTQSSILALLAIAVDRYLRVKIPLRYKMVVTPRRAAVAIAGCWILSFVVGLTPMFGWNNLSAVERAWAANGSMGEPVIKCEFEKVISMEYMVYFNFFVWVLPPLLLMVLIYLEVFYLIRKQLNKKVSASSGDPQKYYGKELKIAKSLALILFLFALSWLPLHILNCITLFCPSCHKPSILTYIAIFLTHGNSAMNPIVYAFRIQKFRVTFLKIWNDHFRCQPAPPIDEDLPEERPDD
Put plainly: Displacement of [3H]DPCPX from human Adenosine A1 receptor expressed in CHO cells; range 275-386. The format is cell-based. An outline of the steps:
(§2)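 Human recombinant A1 receptor in CHO cell membranes, resuspended in 50 mM Tris HCl pH 7.4. Displacement run 120 min at 25 °C with 1 nM [3H]DPCPX, 50 µg protein per assay, and at least six to eight test concentrations. Nonspecific binding defined with CHA. Bound and free separated on glass-fiber filters; filter radioactivity counted. n = 3-6.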

In test [3] the target is T3, Adenosine receptor A2a (Homo sapiens, UniProt P29274). The test can be described thus: Displacement of [3H]SCH-58261 from human Adenosine A2A receptor expressed in HEK293 cells; range 33-48. It counts as cell-based.
T3 sequence (P29274 whole entry): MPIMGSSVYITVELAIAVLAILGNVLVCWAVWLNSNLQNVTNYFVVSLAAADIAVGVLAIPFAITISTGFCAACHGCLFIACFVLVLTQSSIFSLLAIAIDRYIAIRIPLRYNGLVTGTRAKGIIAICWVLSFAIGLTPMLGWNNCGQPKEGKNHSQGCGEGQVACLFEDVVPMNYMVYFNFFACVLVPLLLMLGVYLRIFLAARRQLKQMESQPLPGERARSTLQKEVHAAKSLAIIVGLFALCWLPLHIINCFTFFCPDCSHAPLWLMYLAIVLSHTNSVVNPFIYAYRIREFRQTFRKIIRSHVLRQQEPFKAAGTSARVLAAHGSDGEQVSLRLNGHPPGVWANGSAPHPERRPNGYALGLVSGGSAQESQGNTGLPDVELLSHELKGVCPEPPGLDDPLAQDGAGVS
In test [4] the target is Adenosine receptors; A2b & A3 (Homo sapiens) (UniProt P29275+P0DMS8). The test can be described thus: Selectivity ratio (h2B/hA3). The format is protein assay.
Test [5] deals with Adenosine receptors; A1 & A3 (Homo sapiens) (UniProt P30542+P0DMS8). Put plainly: Selectivity ratio (hA1/hA3). The format is protein assay.
In test [6] the target is T4, Adenosine receptor A3 (Homo sapiens, UniProt P0DMS8).
T4 sequence (P0DMS8 whole entry): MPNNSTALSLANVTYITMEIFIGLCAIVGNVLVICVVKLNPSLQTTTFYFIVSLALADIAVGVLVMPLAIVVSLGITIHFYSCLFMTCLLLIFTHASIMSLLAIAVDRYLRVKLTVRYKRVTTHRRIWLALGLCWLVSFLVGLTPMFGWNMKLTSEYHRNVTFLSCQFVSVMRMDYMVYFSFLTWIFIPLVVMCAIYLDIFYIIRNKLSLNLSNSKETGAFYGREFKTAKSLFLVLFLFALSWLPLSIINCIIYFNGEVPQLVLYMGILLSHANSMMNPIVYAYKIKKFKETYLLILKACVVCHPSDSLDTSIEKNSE
The test can be described thus: biochemical.

Test [7] deals with T2, Adenosine receptor A1. Put plainly: Displacement of [3H]DPCPX from human Adenosine A1 receptor expressed in CHO cells; range 598-838. It counts as cell-based.
The target of test [8] is T3, Adenosine receptor A2a. Put plainly: Displacement of [3H]SCH-58261 from human Adenosine A2A receptor expressed in HEK293 cells; range 402-608. It counts as cell-based.
In test [9] the target is T1, Adenosine receptor A2b. The test can be described thus: Displacement of [3H]DPCPX from human Adenosine A2B receptor expressed in HEK293 cells; range 26-45. The format is cell-based. An outline of the steps:
(§3)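 Membranes from HEK-293 cells with human recombinant A2B receptor. Incubation 60 min at 25 °C in 50 mM Tris HCl, 10 mM MgCl2, 1 mM EDTA, 0.1 mM benzamidine, pH 7.4, with 2 IU/mL adenosine deaminase and 40 nM [3H]DPCPX. At least six to eight test concentrations. Nonspecific binding defined with NECA. n = 3-6.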

The target of test [10] is T4, Adenosine receptor A3. Put plainly: biochemical. The source holds these as a separate data set.
Test [11] has as its target T1, Adenosine receptor A2b. Put plainly: Displacement of [3H]DPCPX from human Adenosine A2B receptor expressed in HEK293 cells; range 127-203. It counts as cell-based. An outline of the steps: as §1
Test [12] addresses T2, Adenosine receptor A1. The test can be described thus: Displacement of [3H]DPCPX from human Adenosine A1 receptor expressed in CHO cells; range 210-376. The format is cell-based.
Test [13] concerns the target T3, Adenosine receptor A2a. Put plainly: Displacement of [3H]SCH-58261 from human Adenosine A2A receptor expressed in HEK293 cells; range 18-33. The format is cell-based.
Test [14] deals with T4, Adenosine receptor A3. Put plainly: biochemical. This is another data set of the same source.
Test [15] deals with T2, Adenosine receptor A1. Put plainly: Displacement of [3H]DPCPX from human Adenosine A1 receptor expressed in CHO cells; range 654-856. It counts as cell-based.
The target of test [16] is T4, Adenosine receptor A3. Put plainly: Inhibition of IB-MECA agonist-mediated cAMP production in CHO cell membranes expressing human Adenosine A3 receptor; range […]. The format is functional, cell-based. An outline of the steps: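 Human A3-CHO membranes (in 50 mM Tris HCl, 10 mM MgCl2, 1 mM EDTA, pH 7.4) were preincubated for 10 min at 37 °C with 5 µM GTP, 0.5 mM Ro 20-1724 and 2.0 IU/mL adenosine deaminase. IB-MECA (100 nM) or antagonist was then added with 1 mM ATP and forskolin for 10 min. The reaction was stopped by 2 min boiling. cAMP was measured by [3H]cAMP competitive protein binding using beef adrenal binding protein, 150 min at 4 °C.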
In general terms: Changes in cAMP serve as a functional read-out for many G protein-coupled receptors.

Test [17] concerns the target T3, Adenosine receptor A2a. Put plainly: Displacement of [3H]SCH-58261 from human Adenosine A2A receptor expressed in HEK293 cells; range 112-177. It counts as cell-based.
Test [18] addresses T4, Adenosine receptor A3. The test can be described thus: Displacement of [3H]MRE3008-F20 from human Adenosine A3 receptor expressed in HEK cells; range 0.64-0.86. It counts as cell-based, HEK293.
In test [19] the target is T1, Adenosine receptor A2b. Put plainly: Displacement of [3H]DPCPX from human Adenosine A2B receptor expressed in HEK293 cells; range 235-347. The format is cell-based. An outline of the steps:
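Competition binding on membranes of HEK-293 cells carrying recombinant human A2B receptor. Incubation 60 min at 25 °C in 50 mM Tris HCl pH 7.4 with 10 mM MgCl2, 1 mM EDTA, 0.1 mM benzamidine and 2 IU/mL adenosine deaminase. Radioligand 40 nM [3H]DPCPX, at least six to eight test concentrations. NECA defined nonspecific binding. Bound ligand separated on glass-fibre filters and counted; n = 3-6.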

Test [20] addresses T4, Adenosine receptor A3. Put plainly: Displacement of [3H]MRE3008-F20 from human Adenosine A3 receptor expressed in HEK cells; range 2.7-3.4. It counts as cell-based, HEK293.
The target in test [21] is T3, Adenosine receptor A2a. Put plainly: Displacement of [3H]SCH-58261 from human Adenosine A2A receptor expressed in HEK293 cells; range 300-414. It counts as cell-based.
Test [22] concerns the target T1, Adenosine receptor A2b. Put plainly: Displacement of [3H]DPCPX from human Adenosine A2B receptor expressed in HEK293 cells; range 32-51. It counts as cell-based. An outline of the steps: as §3
The target in test [23] is T2, Adenosine receptor A1. The test can be described thus: Displacement of [3H]DPCPX from human Adenosine A1 receptor expressed in CHO cells; range 453-609. It counts as cell-based. An outline of the steps: as §2

SMILES strings stand for the structures.

What is called Ki is a dissociation constant, usually derived from enzyme kinetics or from competition with a known ligand. A higher Ki goes with a looser hold on the target. Broadly, the IC50 is the midpoint of a concentration-inhibition curve. Lower therefore signals inhibition by little substance.

With `CCn1cc2c(nc(NC(=O)Nc3ccccc3)n3nc(-c4ccco4)nc23)n1`, the Ki turned out to be 88 nM on Adenosine receptor A2b [1], 326 nM at Adenosine receptor A1 [2], 40 nM on Adenosine receptor A2a [3] and 0.18 nM on Adenosine receptor A3 [6]. Also, the Ratio is 489 in [4] and 1810 in [5].

In the case of `CCCCn1cc2c(nc(NC(=O)Nc3ccc(Cl)c(Cl)c3)n3nc(-c4ccco4)nc23)n1`, the Ki on Adenosine receptor A1 [7] came out at 708 nM; at Adenosine receptor A2a [8], 495 nM; on Adenosine receptor A2b [9], 34 nM; at Adenosine receptor A3 [10], 3.7 nM. For the same molecule, the Ratio worked out at 9.19 in test [4] and 191 in test [5].

`CCCCn1cc2c(nc(NC(=O)Nc3ccc(C)cc3)n3nc(-c4ccco4)nc23)n1`: the Ki amounted to 161 nM on Adenosine receptor A2b [11], 281 nM on Adenosine receptor A1 [12], 24 nM at Adenosine receptor A2a [13] and 0.21 nM at Adenosine receptor A3 [14]. For the same molecule, the figures for the Ratio in test [4] and in [5] were 767 and 1340, respectively.

On to `Cn1cc2c(nc(NC(=O)Nc3ccc(C(F)(F)F)cc3)n3nc(-c4ccco4)nc23)n1`, for which the Ki at Adenosine receptor A1 [15] amounted to 750 nM; at Adenosine receptor A2a [17], 140 nM; on Adenosine receptor A3 [18], 0.74 nM; on Adenosine receptor A2b [19], 286 nM. Moreover, the IC50 on Adenosine receptor A3 [16] was found to be 6.6 nM. Also, the Ratio in [4] was determined as 386; in test [5] it was 1010.

Turning to `CCn1cc2c(nc(NC(=O)Nc3ccc(Cl)c(Cl)c3)n3nc(-c4ccco4)nc23)n1`, the inhibitory constant (Ki) on Adenosine receptor A3 [20] came to 3 nM; at Adenosine receptor A2a [21], 352 nM; at Adenosine receptor A2b [22], 40 nM; on Adenosine receptor A1 [23] it was 526 nM. Moreover, the Ratio turned out to be 13 in test [4] and 175 in [5].

(Values after ChEMBL document CHEMBL1136016, “Synthesis, biological activity, and molecular modeling investigation of new pyrazolo[4,3-e]-1,2,4-triazolo[1,5-c]pyrimidine derivatives as human A(3) adenosine receptor antagonists” (J Med Chem, 2002).)
